Screening data (PubChem)
KCNK9 block – blocks the human KCNK9 two-pore domain potassium channel | B-score at 10 µM | Q9NPC2 | 1.2% of 310,000 active | HEK293 KCNK9, FluxOR thallium flux fluorescence; stronger effect = lower value;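 active means ratio B-score over 3 SD below the library mean, with starting fluorescence within 5 SD of its mean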;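 further: negative B-score means less thallium flux so channel inhibition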
hERG protect – shields human hERG channel from block by proarrhythmic agents; Q12809; CHO-hERG, FluxOR thallium flux, dofetilide IC70 present; activation (rescue from dofetilide block), less the hit threshold, % at 10 µM; 0.51% of 310,000 active;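 active means activation above the mean of controls blocked by dofetilide plus 5 SD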;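 further: thallium influx through hERG after potassium depolarization seen as dye fluorescence rise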
KCNQ1 inh – inhibitors of human KCNQ1 potassium channel | P51787 | CHO-K1 KCNQ1, FluxOR thallium flux fluorescence; stronger effect = higher value | B-score at 10 µM | 1.3% of 310,000 active | AID 2642;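 active means compounds whose thallium flux B-score, printed positive for inhibition, exceeds three library SD while starting fluorescence stays within three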;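 further: channel opened by potassium depolarization with thallium stimulus after 20 min compound exposure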
Target sequence (P51787 whole entry, looked up): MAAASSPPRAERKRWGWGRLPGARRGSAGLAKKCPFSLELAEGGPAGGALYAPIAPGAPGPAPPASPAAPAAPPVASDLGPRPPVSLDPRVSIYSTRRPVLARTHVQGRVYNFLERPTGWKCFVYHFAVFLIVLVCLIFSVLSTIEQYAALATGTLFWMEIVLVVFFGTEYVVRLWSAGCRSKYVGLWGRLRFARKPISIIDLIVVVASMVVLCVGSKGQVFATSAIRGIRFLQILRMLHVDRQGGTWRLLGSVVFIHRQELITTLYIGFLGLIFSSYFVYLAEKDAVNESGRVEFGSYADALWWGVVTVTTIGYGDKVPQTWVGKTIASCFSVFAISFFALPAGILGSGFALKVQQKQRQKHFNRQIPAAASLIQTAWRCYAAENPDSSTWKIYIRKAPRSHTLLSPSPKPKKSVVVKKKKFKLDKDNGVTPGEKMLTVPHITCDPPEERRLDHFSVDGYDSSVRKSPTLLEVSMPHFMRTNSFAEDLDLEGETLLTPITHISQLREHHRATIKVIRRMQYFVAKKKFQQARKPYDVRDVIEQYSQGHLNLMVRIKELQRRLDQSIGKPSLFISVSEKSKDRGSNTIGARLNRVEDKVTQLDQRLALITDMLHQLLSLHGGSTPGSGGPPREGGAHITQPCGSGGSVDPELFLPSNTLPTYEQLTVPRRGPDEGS
Kir21 block – Kir2.1 (mouse) channel inhibition | P35561 | HEK293-Kir2.1, FluxOR thallium flux fluorescence; stronger effect = lower value | B-score at 10 µM | 0.85% of 310,000 active;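 active means fluorescence ratio B-score at or below minus 3 SD of library scores, with starting-brightness B-score within 2 SD, cut at about -4.2 in these data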;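 further: channel flux triggered by added potassium and thallium sulfate stimulus; B-score of peak minus minimum fluorescence over baseline after thallium stimulus; more negative B-score means stronger Kir2.1 block with less thallium influx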
KCNK3 block – human KCNK3 channel inhibition, primary screen; O14649; CHO-KCNK3 thallium flux, FluxOR fluorescence; stronger effect = lower value; B-score at 10 µM; 0.84% of 340,000 active;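 active means B-score under library mean minus 4 SD, starting fluorescence ratio at most library mean plus 5 SD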;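 further: more negative B-score means stronger inhibition of thallium flux through KCNK3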
KCNQ1 act – potentiates or activates the human KCNQ1 potassium channel; CHO-K1 KCNQ1, thallium flux FluxOR fluorescence; stronger effect = higher value; B-score at 10 µM; 0.35% of 310,000 active; AID 2648;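 active means fluorescence ratio B-score, a plate-corrected score, at least three library SD, with initial intensity B-score within 5 SD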
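Test system: CHO-K1 cells stably expressing KCNQ1 / Medium: assay buffer / Also added: depolarizing K+/Tl+ stimulus, K2SO4 and Tl2SO4 each 12.5 mM in 5x stock / Incubation: 90 min dye loading and 20 min compound exposure, both at room temperature / Signal: thallium influx via FluxOR fluorescence, kinetic imaging / Evaluation: B score of baseline-normalized fluorescence ratio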
* = called active by the depositor; i = inactive; x = no result shown. Most compounds without a hit are left out; they make up all but 3.7% or so of the library.

SMILES	KCNK9 block	hERG protect	KCNQ1 inh	Kir21 block	KCNK3 block	KCNQ1 act
O=[N+]([O-])/C=C/c1cc2ccccc2[nH]1	i	-9	6*	-1.6	i	i
COc1cc(C(=O)NC(=S)N(CCC#N)Cc2cccnc2)cc(OC)c1OC	x	x	x	x	i	x
COc1ccc(C)cc1Nc1c2c(nc3ccccc13)CCC2	i	-15	i	-9.3*	i	i
CCN(CC)S(=O)(=O)c1ccc(N2CCN(S(=O)(=O)c3ccccc3)CC2)nc1	i	-12	i	-1.6	i	i
COc1ccc(-c2noc(CCC(=O)NCC3CCCO3)n2)cc1 (stereo not drawn)	i	-3	i	0.97	i	i
CCC(NC(=O)Nc1nnc(C(F)(F)F)s1)(C(F)(F)F)C(F)(F)F	i	-50	i	-4.5*	i	i
COc1ccc(-n2nc(C)c3c(=O)c4c([nH]c32)CCCC4)cc1	i	-1	i	-0.37	i	i
COC(=O)c1sccc1NC(=O)CSc1ccccc1NS(=O)(=O)c1ccccc1Cl	-7.2*	-15	i	1.4	i	i
CCN(CCC(=O)Nc1ccc(Br)c(C)c1)Cc1ccccc1	i	-8	8*	-5.7*	i	i
Cc1cc(C)c(OCCCCNCc2ccccc2)c(Cl)c1	i	-16	i	-12*	i	i
COc1cccc(NC(=O)CSc2c3c(nc4ccccc24)CCCC3)c1	i	-11	i	-5.8*	i	i
O=C(Nc1ccccc1Sc1ccccc1)c1ccccc1	-7.7*	-9	i	1.1	i	i
CCOc1cc(C(=O)NCCCNC(=O)c2cc(OCC)c(OCC)c(OCC)c2)cc(OCC)c1OCC	i	0	i	1.2	i	i
CCOC(=O)/C(C#N)=C\c1ccc(CC)s1	i	-3	i	-0.47	i	i
O=C(COC(=O)c1cc(-c2cccc3ccccc23)nc2ccccc12)NC1CCS(=O)(=O)C1 (stereo not drawn)	i	-16	i	-0.87	i	i
O=C(NC(Cc1ccc(O)cc1)C(=O)O)c1ccc2c(c1)OCO2 (stereo not drawn)	x	x	x	x	i	x
C=CCN1C(=O)C(CC(=O)O)SC1=Nc1ccc(C)cc1 (stereo not drawn)	i	-26	i	0.9	i	i
CCOc1ccc(OCCN2CCCCC2)cc1	i	-4	i	-0.42	i	i
NC(N)=N/N=C/c1ccccc1	i	-9	i	-1.5	i	i
CC(C)CCN1C(Nc2ccccc2)=NC[C@@H]1Cc1ccccc1	i	-3	i	-1.7	i	i
Cc1cc(Br)ccc1OCC(=O)NNC(=O)C(=O)Nc1ccccc1	i	51*	i	0.37	i	92*
O=C(COC(=O)CC(c1ccccc1)c1ccccc1)Nc1ccc(F)c(F)c1	i	-18	6*	-1.1	x	i
COc1cccc(NC(=O)CN(C)S(=O)(=O)c2ccc3[nH]c(=O)oc3c2)c1	i	-10	i	1.7	i	i
Cc1ccccc1OCc1nc2ccccc2c(=O)n1/N=C/c1ccco1	-6.9*	-5	i	-0.07	i	i
CN(C)c1ccc(NC(=O)Cn2ncn3c(cc4ccccc43)c2=O)cc1	i	8.9*	i	-0.04	i	i
SMILES	KCNK9 block	hERG protect	KCNQ1 inh	Kir21 block	KCNK3 block	KCNQ1 act
Cc1cc(Nc2ncc(Cl)cc2Cl)n(-c2ccccc2C)n1	i	-4	i	-4.8*	i	i
COc1ccc(Oc2ccccc2C#N)cc1	i	-12	i	0.2	i	i
CS(=O)(=O)C1=NSC2=NC(=O)/C(=C\c3cccn3-c3ccccc3Cl)C(=N)N21	i	-36	10*	2.7	i	i
NNc1nc(C(F)(F)F)nc2ccccc12	i	-4	i	-0.02	i	i
Cc1oc(-c2ccc(Cl)cc2)nc1CN1CCC(C(=O)NCCCN2CCOCC2)CC1	i	-6	i	-4.6*	i	i
COc1ccc(NC(=O)CN2CCN(C3c4ccccc4-c4ccccc43)CC2)cc1	i	-15	i	0.01	i	8*
CC(NC(=O)NC1CCCCC1)c1ccc2c(c1)OCO2 (stereo not drawn)	i	11*	i	0.17	i	i
CCCCc1c(O)cc(C)[nH]c1=O	i	-3	i	-0.35	i	i
S=c1[nH]c2cc(Cl)ccc2s1	i	55*	i	1.9	i	74*
c1ccc(-c2nc(-c3cccs3)[nH]c2-c2ccccc2)cc1	i	-4	i	1.2	i	i
CCCCCNCC(=O)Nc1cc(C(F)(F)F)ccc1OCCOC	-8.5*	-11	i	1.2	i	i
CCCN1C=CC(=C/C=C(\C#N)C(=O)OCC)C=C1	i	-30	12*	-6.4	x	i
Cc1ccc(Oc2ccccc2NC(=O)CSCC(=O)Nc2cc(C)on2)cc1	i	-19	i	-3.9	i	i
O=C(CCNC(=O)c1ccc(Cl)cc1)Nc1ccccc1N1CCCCC1	i	-22	i	-4.6*	i	i
Cc1cc(NC(=O)CSc2nc(C3CC3)nc3sc(C)c(C)c23)no1	i	5.9*	i	0.37	i	9*
CN(CC(=O)NCCc1ccc(F)cc1)Cc1cccc(Cl)c1	i	-17	i	-7.3*	i	i
O=C(CN1CCN(Cc2ccccc2Cl)CC1)N/N=C/c1ccccn1	i	-7	i	0	i	i
O=C(CCC1CCCC1)NCCS(=O)(=O)N1CCN(c2ccccc2F)CC1	i	-14	i	0.16	i	i
COC(=O)[C@@H]1C[C@@H]2CC[C@@H](O)C[C@@H]2N1Cc1ccc(N2CCN(C)CC2)cc1	i	-6	i	1.6	i	i
COc1ccc(C(=O)CSc2nc3ncccc3[nH]2)cc1OC	i	-6	i	1.5	i	i
O=C(COc1ccc2c(c1)oc(=O)c1ccccc12)NCC1CCC(C(=O)O)CC1 (stereo not drawn)	i	-5	i	1.7	i	i
O=C(Nc1ncccn1)c1cc(-c2cccc(Br)c2)nc2ccccc12	i	-4	i	-0.17	i	i
O=C(NNc1c(Cl)cncc1Cl)c1cccs1	i	-9	i	1.5	i	i
COc1cc(NC(=O)c2ccccc2F)c(OC)cc1NC(=O)CN1CCOCC1	i	4.7*	i	-1.3	i	i
CCN1C[C@@H]2[C@@H]3C(=O)N(Cc4ccccc4)C(=O)[C@@H]3[C@](CC)(C(=O)OC)N2C1=NCc1ccccc1	x	x	x	x	i	x
